Measurements as given in ChEMBL document CHEMBL4689842, “EUbOPEN Chemogenomics Library wave 1” (2021).

Tested on: Fibroblast
Assay: Multiplex assay against human fibroblast
Format: toxicity, cell-based
Summary of the method: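 At seeding, live cells were stained with Hoechst33342, BioTracker Green Microtubule Cytoskeleton Dye, MitoTracker Red and Annexin V Alexa Fluor 680. After compound addition they were imaged on a CQ1 microscope at 37°C and 5% CO2, and CellPathfinder machine-learning gating sorted them into Hoechst high-intensity objects or normal cells, with normal cells further split into healthy, pyknosed or fragmented nuclei and pyknosed cells into mitotic or apoptotic. Tubulin, mitochondrial-mass and membrane-permeability phenotypes are given as per cents of cells with healthy nuclei.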

[1] = 12 h, 1 µM, compound concentration 1 uM, replicate 1
[2] = 12 h, 1 µM, compound concentration 1 uM, replicate 2
[3] = 12 h, 10 µM, compound concentration 10 uM, replicate 1
[4] = 12 h, 10 µM, compound concentration 10 uM, replicate 2
[5] = 24 h, 1 µM, compound concentration 1 uM, replicate 1
[6] = 24 h, 1 µM, compound concentration 1 uM, replicate 2
[7] = 24 h, 10 µM, compound concentration 10 uM, replicate 1
[8] = 24 h, 10 µM, compound concentration 10 uM, replicate 2

In the case of `CNC(=O)c1ccc(Nc2nc(OC3CCCC3)c3c(-c4ccc5nc(C)oc5c4)c[nH]c3n2)c(OC)c1`, the “Population Apoptotic (%)” value [1] was 69%, the “Population Fragmented Nuclei (%)” value [1] was 29% and the “Population Healthy Nuclei (%)” value [1] was 53%. The “Population Hoechst High Intensity Objects (%)” value [1] was 10%, the “Population Membrane Permeable-Phenotype (%)” value [1] was 46% and the “Population Mitochondria Different-Phenotype (%)” value [1] was 5%. For the same compound, the “Population Mitotic Cells (%)” value [1] was 30%, the “Population Normal (%)” value [1] was 89% and the “Population Pyknosed Nuclei (%)” value [1] was 17%. The “Population Tubulin-Different-Phenotype (%)” value [1] was 80%, the “Total Cell Count” value [1] was 237 and the “Population Apoptotic (%)” value [2] was 33%. For the same compound, the “Population Fragmented Nuclei (%)” value [2] was 60%, the “Population Healthy Nuclei (%)” value [2] was 34% and the “Population Hoechst High Intensity Objects (%)” value [2] was 33%. The “Population Membrane Permeable-Phenotype (%)” value [2] was 45%, the “Population Mitochondria Different-Phenotype (%)” value [2] was 9% and the “Population Mitotic Cells (%)” value [2] was 66%. The “Population Normal (%)” value [2] was 66%, the “Population Pyknosed Nuclei (%)” value [2] was 4% and the “Population Tubulin-Different-Phenotype (%)” value [2] was 86%. For the same compound, the “Total Cell Count” value [2] was 96, the “Population Apoptotic (%)” value [3] was 77% and the “Population Fragmented Nuclei (%)” value [3] was 33%. The “Population Healthy Nuclei (%)” value [3] was 50%, the “Population Hoechst High Intensity Objects (%)” value [3] was 14% and the “Population Membrane Permeable-Phenotype (%)” value [3] was 14%. The “Population Mitotic Cells (%)” value [3] was 22%, the “Population Normal (%)” value [3] was 85% and the “Population Pyknosed Nuclei (%)” value [3] was 16%. For the same compound, the “Population Tubulin-Different-Phenotype (%)” value [3] was 26%, the “Total Cell Count” value [3] was 194 and the “Population Apoptotic (%)” value [4] was 33%. The “Population Fragmented Nuclei (%)” value [4] was 60%, the “Population Healthy Nuclei (%)” value [4] was 27% and the “Population Hoechst High Intensity Objects (%)” value [4] was 40%. For the same compound, the “Population Membrane Permeable-Phenotype (%)” value [4] was 30%, the “Population Mitochondria Different-Phenotype (%)” value [4] was 7% and the “Population Mitotic Cells (%)” value [4] was 66%. For the same compound, the “Population Normal (%)” value [4] was 59%, the “Population Pyknosed Nuclei (%)” value [4] was 12% and the “Population Tubulin-Different-Phenotype (%)” value [4] was 23%. For the same compound, the “Population Apoptotic (%)” value [5] was 67%, the “Population Fragmented Nuclei (%)” value [5] was 36% and the “Population Healthy Nuclei (%)” value [5] was 41%. For the same compound, the “Population Hoechst High Intensity Objects (%)” value [5] was 10%, the “Population Membrane Permeable-Phenotype (%)” value [5] was 26% and the “Population Mitochondria Different-Phenotype (%)” value [5] was 11%. The “Population Mitotic Cells (%)” value [5] was 32%, the “Population Normal (%)” value [5] was 89% and the “Population Pyknosed Nuclei (%)” value [5] was 22%. The “Population Tubulin-Different-Phenotype (%)” value [5] was 79%, the “Total Cell Count” value [5] was 265 and the “Population Apoptotic (%)” value [6] was 100%. The “Population Fragmented Nuclei (%)” value [6] was 62%, the “Population Healthy Nuclei (%)” value [6] was 35% and the “Population Hoechst High Intensity Objects (%)” value [6] was 35%. For the same compound, the “Population Membrane Permeable-Phenotype (%)” value [6] was 19%, the “Population Mitochondria Different-Phenotype (%)” value [6] was 19% and the “Population Mitotic Cells (%)” value [6] was 0%. The “Population Normal (%)” value [6] was 64%, the “Population Pyknosed Nuclei (%)” value [6] was 1% and the “Population Tubulin-Different-Phenotype (%)” value [6] was 90%. For the same compound, the “Total Cell Count” value [6] was 92, the “Population Fragmented Nuclei (%)” value [7] was 28% and the “Population Healthy Nuclei (%)” value [7] was 52%. The “Population Hoechst High Intensity Objects (%)” value [7] was 23%, the “Population Membrane Permeable-Phenotype (%)” value [7] was 5% and the “Population Mitochondria Different-Phenotype (%)” value [7] was 3%. The “Population Normal (%)” value [7] was 76%, the “Population Pyknosed Nuclei (%)” value [7] was 19% and the “Population Tubulin-Different-Phenotype (%)” value [7] was 19%. The “Total Cell Count” value [7] was 193, the “Population Apoptotic (%)” value [8] was 71% and the “Population Fragmented Nuclei (%)” value [8] was 60%. The “Population Healthy Nuclei (%)” value [8] was 25%, the “Population Hoechst High Intensity Objects (%)” value [8] was 40% and the “Population Membrane Permeable-Phenotype (%)” value [8] was 7%. The “Population Mitochondria Different-Phenotype (%)” value [8] was 7%, the “Population Mitotic Cells (%)” value [8] was 28% and the “Population Normal (%)” value [8] was 60%. For the same compound, the “Population Pyknosed Nuclei (%)” value [8] was 13%, the “Population Tubulin-Different-Phenotype (%)” value [8] was 23% and the “Total Cell Count” value [8] was 85.

For `COc1ccc(S(=O)(=O)N(CCO)c2ccccc2CN(C)C/C=C/c2ccc(Cl)cc2)cc1.O=P(O)(O)O`, the “Population Fragmented Nuclei (%)” value [1] was 35%, the “Population Healthy Nuclei (%)” value [1] was 51% and the “Population Hoechst High Intensity Objects (%)” value [1] was 16%. The “Population Membrane Permeable-Phenotype (%)” value [1] was 12%, the “Population Mitochondria Different-Phenotype (%)” value [1] was 29% and the “Population Mitotic Cells (%)” value [1] was 19%. For the same compound, the “Population Normal (%)” value [1] was 83%, the “Population Pyknosed Nuclei (%)” value [1] was 13% and the “Population Tubulin-Different-Phenotype (%)” value [1] was 86%. The “Total Cell Count” value [1] was 278, the “Population Apoptotic (%)” value [2] was 80% and the “Population Fragmented Nuclei (%)” value [2] was 56%. For the same compound, the “Population Healthy Nuclei (%)” value [2] was 33%, the “Population Hoechst High Intensity Objects (%)” value [2] was 33% and the “Population Membrane Permeable-Phenotype (%)” value [2] was 11%. For the same compound, the “Population Mitochondria Different-Phenotype (%)” value [2] was 88%, the “Population Mitotic Cells (%)” value [2] was 20% and the “Population Normal (%)” value [2] was 66%. The “Population Pyknosed Nuclei (%)” value [2] was 9%, the “Population Tubulin-Different-Phenotype (%)” value [2] was 94% and the “Total Cell Count” value [2] was 77. The “Population Apoptotic (%)” value [3] was 75%, the “Population Fragmented Nuclei (%)” value [3] was 32% and the “Population Healthy Nuclei (%)” value [3] was 55%. For the same compound, the “Population Hoechst High Intensity Objects (%)” value [3] was 10%, the “Population Membrane Permeable-Phenotype (%)” value [3] was 14% and the “Population Mitochondria Different-Phenotype (%)” value [3] was 5%. For the same compound, the “Population Mitotic Cells (%)” value [3] was 25%, the “Population Normal (%)” value [3] was 89% and the “Population Pyknosed Nuclei (%)” value [3] was 12%. For the same compound, the “Population Tubulin-Different-Phenotype (%)” value [3] was 19%, the “Total Cell Count” value [3] was 179 and the “Population Apoptotic (%)” value [4] was 50%. For the same compound, the “Population Fragmented Nuclei (%)” value [4] was 61%, the “Population Healthy Nuclei (%)” value [4] was 34% and the “Population Hoechst High Intensity Objects (%)” value [4] was 44%. The “Population Membrane Permeable-Phenotype (%)” value [4] was 22%, the “Population Mitochondria Different-Phenotype (%)” value [4] was 22% and the “Population Mitotic Cells (%)” value [4] was 50%. For the same compound, the “Population Normal (%)” value [4] was 55%, the “Population Pyknosed Nuclei (%)” value [4] was 3% and the “Population Tubulin-Different-Phenotype (%)” value [4] was 55%. For the same compound, the “Total Cell Count” value [4] was 94, the “Population Apoptotic (%)” value [5] was 80% and the “Population Fragmented Nuclei (%)” value [5] was 34%. The “Population Healthy Nuclei (%)” value [5] was 55%, the “Population Hoechst High Intensity Objects (%)” value [5] was 23% and the “Population Membrane Permeable-Phenotype (%)” value [5] was 5%. The “Population Mitochondria Different-Phenotype (%)” value [5] was 79%, the “Population Mitotic Cells (%)” value [5] was 20% and the “Population Normal (%)” value [5] was 76%. For the same compound, the “Population Pyknosed Nuclei (%)” value [5] was 9%, the “Population Tubulin-Different-Phenotype (%)” value [5] was 90% and the “Total Cell Count” value [5] was 264. The “Population Apoptotic (%)” value [6] was 100%, the “Population Fragmented Nuclei (%)” value [6] was 48% and the “Population Healthy Nuclei (%)” value [6] was 38%. The “Population Hoechst High Intensity Objects (%)” value [6] was 37%, the “Population Membrane Permeable-Phenotype (%)” value [6] was 0% and the “Population Mitochondria Different-Phenotype (%)” value [6] was 100%. The “Population Mitotic Cells (%)” value [6] was 0%, the “Population Normal (%)” value [6] was 62% and the “Population Pyknosed Nuclei (%)” value [6] was 12%. For the same compound, the “Population Tubulin-Different-Phenotype (%)” value [6] was 88%, the “Total Cell Count” value [6] was 75 and the “Population Apoptotic (%)” value [7] was 69%. The “Population Fragmented Nuclei (%)” value [7] was 33%, the “Population Healthy Nuclei (%)” value [7] was 52% and the “Population Hoechst High Intensity Objects (%)” value [7] was 14%. For the same compound, the “Population Membrane Permeable-Phenotype (%)” value [7] was 8%, the “Population Mitochondria Different-Phenotype (%)” value [7] was 3% and the “Population Mitotic Cells (%)” value [7] was 30%. For the same compound, the “Population Normal (%)” value [7] was 85%, the “Population Pyknosed Nuclei (%)” value [7] was 14% and the “Population Tubulin-Different-Phenotype (%)” value [7] was 14%. For the same compound, the “Total Cell Count” value [7] was 186, the “Population Apoptotic (%)” value [8] was 75% and the “Population Fragmented Nuclei (%)” value [8] was 71%. For the same compound, the “Population Healthy Nuclei (%)” value [8] was 20%, the “Population Hoechst High Intensity Objects (%)” value [8] was 44% and the “Population Membrane Permeable-Phenotype (%)” value [8] was 18%. For the same compound, the “Population Mitochondria Different-Phenotype (%)” value [8] was 18%, the “Population Mitotic Cells (%)” value [8] was 25% and the “Population Normal (%)” value [8] was 55%. The “Population Pyknosed Nuclei (%)” value [8] was 7%, the “Population Tubulin-Different-Phenotype (%)” value [8] was 36% and the “Total Cell Count” value [8] was 95.
